Source: PubChem (Broad Institute)
XiGFP reactiv – X-chromosome reactivation activator; XiGFP mouse fibroblasts, % GFP-positive cells imaging, 3 d; cells co-treated with 5-aza-dC sensitizer; scaled so ellipticine positive control = 100%; activation, % at 7.58 µM; hit rate 0.055% among 360,000; AID 743238;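 active means mean normalized replicate activation at least 10% and every replicate at or above 10%; inconclusive means only one of the two criteria met; inactive means mean below 10% and not all replicates reach 10%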;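 further: 0% = median of on-plate neutral control wells and 100% = ellipticine 6 µM median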
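System: 68-5-11 XiGFP fibroblast line; Timing: 3 days compound exposure; Compound dosing: one concentration, pinned; Benchmarks: positive control ellipticine, 6 µM final; Buffer or medium: DMEM containing 5-aza-dC.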
Vif imaging – blocks HIV Vif function; hit rate 0.35% among 340,000; HEK293T cells, Vif self-association by quenched fluorescence, imaging, 24 h; inhibition, % at 7.49 µM; in the data active means inhibition above about 50%, passing the limit was not always enough; inconclusive means no clear call, values can overlap the other calls; inactive means below about 31%
Wnt bcat act – activates Wnt/beta-catenin signaling in a reporter cell assay. activation, % at 9.35 µM. hit rate 1.2% among 300,000. activator, plate reader. AID 743398; in the data active means activation above about 30%, passing the limit was not always enough; inconclusive means no clear call, values can overlap the other calls;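 further: 0% = neutral control wells and 100% = positive control wells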
esBAF inh – inhibitors of esBAF chromatin remodeling in mouse ES cells. reporter increase, % at 12.5 µM. Bmi1-luciferase knock-in reporter, 24 h; 100% = twice the neutral-well signal. hit rate 2% among 350,000. AID 602393; in the data active means activation above about 40%; inconclusive means no clear call, values can overlap the other calls;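 further: 0% = median of the plate's neutral control wells and 100% = double that signal; a rise in the Bmi1 reporter signal indicates esBAF inhibition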
MITF act – MITF TRPM1 promoter activation in melanoma cells; SK-MEL-5 TRPM1-promoter luciferase, 24 h; % of positive control, neutral wells = 0; activation, % at 12.5 µM; hit rate 0.75% among 300,000;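 active means mean activation of at least 80% with every replicate also reaching 80%; inconclusive means mean reaches 80% but some replicate falls short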;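 further: 0% = neutral control wells and 100% = parthenolide positive control wells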
* = called active by the depositor; u = inconclusive; x = not tested or not shown. The list is not random: actives were taken first. Their share in the collection is about 2.6%.

SMILES | XiGFP reactiv | Vif imaging | Wnt bcat act | esBAF inh | MITF act
O=C(Nc1ccc(F)cc1)c1cc2ccccc2o1 | 0 | -2 | 16 | 47* | 45
COc1cccc(CNC(=O)C[C@H]2C=C[C@@H](NC(=O)C3CC3)[C@H](CO)O2)c1 | -1 | x | x | 0 | x
CCn1c(O)c(/C=C2\C=Nc3ccccc32)sc1=Nc1ccccc1 | x | -3 | 0 | 67* | 68
COc1ccc(CN(C(=O)c2cc3ccccc3oc2=O)C2CCS(=O)(=O)C2)cc1 (stereo not drawn) | 0 | -13 | 22 | x | x
COc1ccc(-c2cn(-c3ccc(C)c(C)c3)c(=S)[nH]2)cc1OC | 0 | -5 | 4 | 8 | 0
O=C(CNC(=O)c1ccccc1)N=Nc1c(O)[nH]c2ccc(Br)cc12 | 0 | 2 | -1 | -3 | -6
Cc1ccc(NC(=O)c2cccs2)cc1 | x | 6 | -1 | 61* | 72
COc1cc(/C=C2\C(=O)N(CCC#N)N=C2C)ccc1OCC(=O)Nc1ccccc1 | 0 | 8 | 65* | x | 5
NNC(=O)c1oc2nc(-c3ccccc3)cc(-c3ccccc3)c2c1N | 0 | 71* | 2 | -4 | 8
Cn1ccnc1SCC(=O)c1cccc(C(F)(F)F)c1 | 0 | -2 | 24 | 33 | 89*
COc1cc(O)cc(/C=C/c2ccccc2)c1 | 0 | -21 | -3 | 51* | 79
COCC(=O)Nc1ccc2c(c1)[C@H]1C[C@H](CC(=O)NCc3ccc(Cl)cc3)O[C@H](CO)[C@H]1O2 | 0 | x | x | -2 | x
COc1ccccc1NC(=O)c1nnn(Cc2ccccc2)c1NC(=O)C(F)(F)F | x | 6 | 2 | -4 | x
O=[N+]([O-])c1ccc(-c2cn3ccccc3n2)cc1 | 0 | 6 | 35* | x | x
Cc1ccc(C(=O)NNC(=O)c2ccco2)cc1 | 0 | x | 21 | 51* | 49
O=C(OCc1cc([N+](=O)[O-])cc2c1OCOC2)c1ccc2ccccc2n1 | 0 | 0 | -2 | x | 3
CCOC(=O)c1ccc(NC(=O)Cn2nnc3ccccc32)cc1 | x | -3 | 0 | 95* | x
O=C(Nc1ccccc1)C1=C[C@H](c2ccccc2)C[C@H](OCCCCO)O1 | 0 | -4 | 33* | 51* | 68
CCNC(=O)C[C@H]1CC[C@H](NC(=O)C2CC2)[C@@H](CO)O1 | 0 | x | x | -1 | x
C[C@@H]1CN([C@H](C)CO)C(=O)Cc2cc(NC(=O)c3ccncc3)ccc2O[C@H]1CN(C)CC1CCCCC1 | 0 | x | x | -5 | x
C[C@@H]1CCCCO[C@@H](CN(C)C(=O)CCC(F)(F)F)[C@H](C)CN([C@H](C)CO)C(=O)c2cc(NS(=O)(=O)c3ccc(Cl)cc3)ccc2O1 | 0 | x | x | 31 | x
C[C@@H]1CCCCO[C@H](CN(C)C(=O)CCCN(C)C)[C@@H](C)CN([C@H](C)CO)C(=O)c2cc(NS(=O)(=O)c3cn(C)cn3)ccc2O1 | -1 | x | x | 4 | x
S=C(NCCC1=CCCCC1)Nc1ccc(Cl)cc1 | 0 | -18 | 11 | 64* | 54
COc1cc(CNc2ccc(N3CCOCC3)cc2)ccc1OCC(=O)NC(C)(C)C | 0 | 0 | 0 | 5 | -5
Cc1occc1C(=O)Nc1ccc(S(N)(=O)=O)cc1 | 0 | 0 | -1 | x | -5
SMILES | XiGFP reactiv | Vif imaging | Wnt bcat act | esBAF inh | MITF act
Fc1ccc(N/N=C/C=C/c2ccccc2)c(F)c1 | 0 | 9 | 12 | 51* | 46
O=C(c1cnccn1)N1CC(=O)N2[C@H](CO)[C@H](c3ccc(C#CC4CCCCC4)cc3)[C@@H]2C1 | 0 | x | x | x | x
C[C@@H]1CN([C@@H](C)CO)C(=O)c2cc(-c3cccnc3)cnc2O[C@H]1CN(C)C(=O)C1CCCCC1 | 0 | x | x | 0 | x
C[C@@H]1CN([C@@H](C)CO)S(=O)(=O)c2ccc(Br)cc2O[C@@H]1CN(C)CC1CC1 | 0 | x | x | 2 | x
O=c1cc(-c2ccccc2)nc2n1Cc1ccccc1-2 | x | 1 | x | 10 | -2
CCC(=O)N1C[C@@H](C)[C@H](OC)CN(C)C(=O)c2ccc(NC(=O)C3CC3)cc2OC[C@@H]1C | 0 | x | x | 7 | x
Cc1c(C(=O)NCc2ccco2)sc2nc(-c3ccccc3)cn12 | 0 | -7 | 19 | 48* | x
Cc1ccc(NC(=S)NCc2ccccc2)cc1C | 0 | 0 | 1 | x | 25
CC(=O)COc1ccc2c3c(c(=O)oc2c1C)CCCCC3 | x | 8 | x | 45* | 72
O=C(NCC(c1ccc(F)cc1)N1CCOCC1)c1c(F)cccc1F (stereo not drawn) | 0 | -2 | 39* | 3 | 3
CCc1ccc(C(=O)COC(=O)c2cccs2)cc1 | x | x | 62* | 34 | u
COc1cc2c(cc1OC)-c1cc(Nc3ccccc3)nc(=O)n1CC2 | 0 | -3 | 45* | x | x
COc1cc(C=O)ccc1OCc1cccc(Br)c1 | 0 | 5 | 42* | x | u
Cc1ccc(S(=O)(=O)N(C)C[C@H]2Oc3ccc(NS(C)(=O)=O)cc3CC(=O)N([C@H](C)CO)C[C@@H]2C)cc1 | 0 | x | x | x | x
COc1ccc(C(=O)OCC(=O)c2c[nH]c3ccccc23)cc1OC | 0 | 1 | 11 | 52* | 14
CC(C)(C)c1cnnn1-c1ccc(NC(=O)c2ccc3c(c2)OCO3)cc1 | x | x | x | 44* | 32
CO[C@H]1CN(C)C(=O)c2cc(C#N)ccc2OC[C@@H]2O[C@@H](CC[C@H]2OC)CCN(C)C(=O)[C@H]1C | 0 | x | x | 1 | x
Cn1nnc(NC(=O)C(c2ccccc2)c2ccccc2)n1 | x | 5 | 40* | -2 | -10
CCCC(=O)Nc1ccc(NC(=O)c2ccco2)c(OC)c1 | x | x | 16 | 63* | 88*
N#Cc1ccccc1OCC(=O)Nc1ccc2c(c1)OCCO2 | 0 | -1 | -1 | 66* | 79
CCCNC(=O)Nc1ccc2c(c1)C(=O)N(C)C[C@@H](OC)[C@@H](C)CN(Cc1ccccc1)[C@H](C)CO2 | 0 | x | x | 2 | x
C[C@H](CO)N1C[C@H](C)[C@@H](CN(C)C(=O)C2CCCCC2)Oc2ncc(/C=C/c3ccccc3)cc2C1=O | -1 | x | x | -1 | x
O=C1c2ccccc2NC(c2ccccn2)N1c1ccc(Cl)cc1 (stereo not drawn) | x | 3 | x | 61* | 76
Oc1ccc(/C=C/c2cc(O)cc(O)c2)cc1 | 0 | -2 | 0 | -3 | 104*
Cc1cc(O)ccc1N/C=C/c1onc(C)c1[N+](=O)[O-] | 0 | 0 | 60* | x | 26
SMILES | XiGFP reactiv | Vif imaging | Wnt bcat act | esBAF inh | MITF act
COCC(=O)N(C)C[C@H]1Oc2ncc(C#CC(C)(C)O)cc2C(=O)N([C@@H](C)CO)C[C@H]1C | -1 | x | x | -6 | x
CC(=O)NC(=S)Nc1ccc(-c2nc3ccc(C)cc3s2)cc1 | x | -10 | 22 | 13 | 46
CCCNC(=O)Nc1ccc2c(c1)C(=O)N(C)C[C@H](OC)[C@H](C)CN(CCC)[C@@H](C)CO2 | 0 | x | x | -4 | x
CCc1cccc2c(C(=O)CN3C(=O)NC4(CCCCC4)C3=O)c[nH]c12 | 1 | 7 | 5 | -52 | 72
Cc1oc(-c2cccc(F)c2)nc1CN1CCCN(C(=O)c2ccco2)CC1 | 0 | -3 | 5 | 3 | 1
O=C(Nc1ccc(NC(=O)c2ccccc2Cl)nc1)c1ccco1 | 0 | 29 | 9 | 54* | 55
CC1CCN(C(=O)CCC(=O)N2CC(C)Oc3ccccc32)CC1 (stereo not drawn) | 0 | -3 | -1 | 0 | -8
